Our source for the IC50, inhibition and Activity values is ChEMBL document CHEMBL1140080, “Adamantyl-substituted retinoid-derived molecules that interact with the orphan nuclear receptor small heterodimer partner: effects of replacing the 1-adamantyl or hydroxyl group on inhibition of cancer cell growth, induction of cancer cell apoptosis, and inhibition of SRC homology 2 …” (J Med Chem, 2008).

One may read the IC50 as the concentration at which inhibition is half-maximal. A high value points to weaker potency.

The nature of data set [1]: Antiproliferative activity against human KG1 AML cells after 48 hrs by MTT assay. The conditions noted are these: in the assay text read “by hemocytometer cell counting” for “by MTT assay”. The format is functional, cell-based. An outline of the steps: (§1)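 KG-1 cells in 5% FBS medium attached overnight, then treated 48 h with analogue in Me2SO or Me2SO alone (final 0.1%). Cells were harvested and counted by hemocytometer in triplicate wells. Highest concentration evaluated was 5 μM.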

Data set [2] can be described thus: Antiproliferative activity against human H292 cells at 5 uM after 72 hrs by MTT assay. The format is functional. The conditions noted are these: NCI-H292, 72 h. A digest of the protocol:
(§2)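 Cells attached for 24 h, then exposed 72 h to analogue in Me2SO or Me2SO alone (final Me2SO 0.1%), with media and compound renewed after 48 h. Viable cells were measured by MTS tetrazolium reduction in three replicates. Top concentration tested per compound was 2.5, 5, 10, 20 or 100 μM.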

For data set [3], the system named is MDA-MB-231. The experiment in a line: Antiproliferative activity against human MDA-MB-231 cells after 72 hrs by MTT assay. The class given is functional, cell-based. The conditions noted are these: MDA-MB-231, 72 h. An outline of the steps:
as §2
For orientation: Tetrazolium dyes change colour on reduction, which living cells bring about.

Data set [4] relates to DU-145. Put plainly: Antiproliferative activity against human DU145 cells at 5 uM after 72 hrs by MTT assay. The format is functional. The conditions noted are these: DU-145, 72 h. An outline of the steps:
as §2

The nature of data set [5]: Antiproliferative activity against human KG1 AML cells at 5 uM after 48 hrs by MTT assay. The conditions noted are these: in the assay text read “by hemocytometer cell counting” for “by MTT assay”. The format is functional. A digest of the protocol: as §1
The test system of data set [6] is KG-1. Put plainly: Induction of apoptosis in human KG1 cells at 5.0 uM […] by acridine orange staining. The format is functional.
The target in data set [7] is T1, Nuclear receptor subfamily 0 group B member 2 (Homo sapiens) (UniProt Q15466).
T1 sequence (whole entry): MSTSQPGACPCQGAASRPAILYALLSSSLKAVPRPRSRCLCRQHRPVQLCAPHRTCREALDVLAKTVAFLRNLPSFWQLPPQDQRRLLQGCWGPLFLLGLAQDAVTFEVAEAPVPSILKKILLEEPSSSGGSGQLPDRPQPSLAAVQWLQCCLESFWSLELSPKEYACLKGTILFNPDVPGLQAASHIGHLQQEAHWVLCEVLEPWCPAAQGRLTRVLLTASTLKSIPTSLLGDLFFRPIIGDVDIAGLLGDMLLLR
Put plainly: Displacement of [5,5'-3H2]AHPN from human recombinant GST-SHP at 50 uM by liquid scintillation counting relative to 3-Cl-AHPC. A digest of the protocol: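 Recombinant GST–human SHP was bound to glutathione–Sepharose beads and incubated 2 h with 5 nM [5,5′-3H2]AHPN with or without competitor (1.0, 5.0 or 50 μM). Beads were washed twice and counted. Displacement was expressed relative to 50 μM 3-Cl-AHPC set as 100%.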

A short description of data set [8]: Antiproliferative activity against human H292 cells after 72 hrs by MTT assay. The class given is functional, cell-based. The conditions noted are these: NCI-H292, 72 h. A digest of the protocol:
as §2

Data set [9] has as its system MDA-MB-231. The experiment in a line: Antiproliferative activity against human MDA-MB-231 cells at 5 uM after 72 hrs by MTT assay. The conditions noted are these: MDA-MB-231, 72 h. The class given is functional. A digest of the protocol:
as §2

For data set [10], the system named is DU-145. The experiment in a line: Antiproliferative activity against human DU145 cells after 72 hrs by MTT assay. The class given is functional, cell-based. The conditions noted are these: DU-145, 72 h. A digest of the protocol: as §2
Data set [11] deals with T2, Tyrosine-protein phosphatase non-receptor type 11 (Homo sapiens, UniProt Q06124).
T2 sequence (Q06124 whole entry): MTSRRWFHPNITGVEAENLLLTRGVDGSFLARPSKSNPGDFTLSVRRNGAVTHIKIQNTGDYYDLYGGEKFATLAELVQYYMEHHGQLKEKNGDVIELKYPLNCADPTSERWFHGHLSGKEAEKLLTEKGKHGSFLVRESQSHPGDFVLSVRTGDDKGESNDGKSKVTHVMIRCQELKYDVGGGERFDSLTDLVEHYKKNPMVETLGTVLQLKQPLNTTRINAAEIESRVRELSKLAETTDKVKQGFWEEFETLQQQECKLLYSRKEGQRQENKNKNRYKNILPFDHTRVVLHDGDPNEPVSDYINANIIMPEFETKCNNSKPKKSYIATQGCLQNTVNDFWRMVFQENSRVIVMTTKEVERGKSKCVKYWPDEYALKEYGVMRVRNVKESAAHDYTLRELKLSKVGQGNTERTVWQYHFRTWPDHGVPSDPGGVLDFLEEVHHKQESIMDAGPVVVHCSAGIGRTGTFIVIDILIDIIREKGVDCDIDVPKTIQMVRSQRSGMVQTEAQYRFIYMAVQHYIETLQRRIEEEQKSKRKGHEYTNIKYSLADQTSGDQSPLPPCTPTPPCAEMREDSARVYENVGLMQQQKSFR
Put plainly: Inhibition of SHP2 overexpressed in human KG1 cells. The class given is cell-based, KG-1. An outline of the steps:
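Shp-2 PTP activity was measured as hydrolysis of the fluorogenic substrate 6,8-difluoro-4-methylumbelliferyl phosphate in the presence of analogue in Me2SO or Me2SO alone (final concentration 5%).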

For data set [12], the system named is KG-1. The experiment in a line: Induction of apoptosis in human KG1 cells at 1.0 uM […] by acridine orange staining. The class given is functional.
Data set [13] can be described thus: Antiproliferative activity against human H292 cells at 100 uM after 72 hrs by MTT assay. The format is functional. The conditions noted are these: NCI-H292, 72 h. An outline of the steps: as §2
The test system of data set [14] is MDA-MB-231. The experiment in a line: Antiproliferative activity against human MDA-MB-231 cells at 10 uM after 72 hrs by MTT assay. The format is functional. The conditions noted are these: MDA-MB-231, 72 h. An outline of the steps: as §2
The test system of data set [15] is MDA-MB-231. The experiment in a line: Antiproliferative activity against human MDA-MB-231 cells at 100 uM after 72 hrs by MTT assay. The class given is functional. The conditions noted are these: MDA-MB-231, 72 h. A digest of the protocol:
as §2

Data set [16] is described as follows: Antiproliferative activity against human H292 cells at 10 uM after 72 hrs by MTT assay. The class given is functional. The conditions noted are these: NCI-H292, 72 h. A digest of the protocol: as §2
The subject of data set [17] is DU-145. The experiment in a line: Antiproliferative activity against human DU145 cells at 10 uM after 72 hrs by MTT assay. The conditions noted are these: DU-145, 72 h. The class given is functional. A digest of the protocol: as §2
The test system of data set [18] is DU-145. Put plainly: Antiproliferative activity against human DU145 cells at 100 uM after 72 hrs by MTT assay. The conditions noted are these: DU-145, 72 h. The format is functional. A digest of the protocol:
as §2

Data set [19] deals with KG-1. The experiment in a line: Induction of apoptosis in human KG1 cells after 48 hrs by acridine orange staining. The format is functional, cell-based. The conditions noted are these: KG-1, 48 h.
Data set [20] can be described thus: Growth inhibition of HMVE cells at 0.5 uM after 72 hrs by alamar blue method. The class given is cell-based. The conditions noted are these: human, HMVE cells; read-out: GI.
A short description of data set [21]: Induction of apoptosis in human HL60R cells at 0.1 uM after 24 hrs by acridine orange staining. The class given is functional. An outline of the steps: (§3)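 KG-1, HL-60R (24 h) or MDA-MB-231 (96 h) cells in 5% FBS medium attached overnight, then were treated with analogue in Me2SO or vehicle (final 0.1% Me2SO). Apoptotic cells were scored by acridine orange staining on at least three replicates. Tested concentrations were 0.1–5.0 μM, plus 25 μM for KG-1.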

Data set [22] in a line: Induction of apoptosis in human HL60R cells at 1.0 uM after 24 hrs by acridine orange staining. The class given is functional. A digest of the protocol:
as §3

Data set [23] relates to MDA-MB-231. Put plainly: Induction of apoptosis in human MDA-MB-231 cells at 2.0 uM after 96 hrs by acridine orange staining. The format is functional. A digest of the protocol:
as §3

Data set [24] is described as follows: Growth inhibition of HMVE cells after 72 hrs by alamar blue method. The format is cell-based. The conditions noted are these: Homo sapiens. A general note: Resazurin is reduced to fluorescent resorufin, in cell work by metabolically active cells.
In data set [25] the test system is MDA-MB-231. The experiment in a line: Induction of apoptosis in human MDA-MB-231 cells at 1.0 uM after 96 hrs by acridine orange staining. The format is functional. An outline of the steps:
as §3

Consider `CC(=O)Nc1ccc(-c2ccc(/C=C/C(=O)O)cc2Cl)cc1C12CC3CC(CC(C3)C1)C2`, for which the IC50 was more than 5 µM in [1]; more than 5 µM with MDA-MB-231 [3]; more than 5 µM in [8]; 5 µM in the data set with DU-145 [10]; 4.55 µM in data set [11]. Also, the inhibition at 5 µM is 13% in data set [2], 8% in the data set with DU-145 [4] and -5% with MDA-MB-231 [9]. The Activity turned out to be 25% in data set [5], 7% in the data set with KG-1 [6], 47% in [7] and 3% with KG-1 [12].

Turning to `CC1(c2cc(-c3ccc(/C=C/C(=O)O)cc3Cl)ccc2O)CCCCC1`, the IC50 in data set [1] was more than 5 µM; with MDA-MB-231 [3], more than 5 µM; in [8] it was 3.9 µM; in the data set on DU-145 [10], 8 µM; in data set [11] it was 6.4 µM. Besides, the inhibition at 5 µM in data set [2] was found to be 63%; in the data set on DU-145 [4], 32%; in the data set on MDA-MB-231 [9] it was 9%. The Activity (in data set [5]; in the data set with KG-1 [6]; with KG-1 [12]) was 0% each time.

For `O=C(O)/C=C/c1ccc(-c2ccc(F)cc2)c(Cl)c1`, the IC50 in data set [1] is more than 5 µM; with MDA-MB-231 [3], more than 100 µM; in [8], 47 µM; in the data set with DU-145 [10] it was more than 100 µM; in [11], 500 µM. Besides, the inhibition at 100 µM in [13] worked out at 60%; with MDA-MB-231 [15], 9%; in the data set with DU-145 [18], 23%. The inhibition at 10 µM in the data set with MDA-MB-231 [14] worked out at 0%; in data set [16], 18%; with DU-145 [17], 15%. Besides, the results for the Activity (in data set [5]; in the data set on KG-1 [6]; in the data set with KG-1 [12]) were 7%, 0% and 0%, respectively.

For the compound `Cc1cccc(C)c1-c1cc(-c2ccc(/C=C/C(=O)O)cc2Cl)ccc1O`, the IC50 in [1] is more than 5 µM; in the data set on MDA-MB-231 [3], more than 10 µM; in data set [8], more than 10 µM; with DU-145 [10], more than 10 µM; in data set [11] it was 19.9 µM. Also, the values for the inhibition at 10 µM (in the data set with MDA-MB-231 [14]; in [16]; in the data set on DU-145 [17]) were 0%, 0% and 4%, respectively. In addition, the Activity (in data set [5]; in the data set with KG-1 [6]; in the data set with KG-1 [12]) was 0% each time.

`O=C(O)/C=C/c1ccc(-c2ccc(O)c(C34CC5CC(CC3C5)C4)c2)c(Cl)c1`: the half-inhibitory concentration (IC50) was 0.92 µM in data set [1]; 9.8 µM in the data set with MDA-MB-231 [3]; 6.8 µM in [8]; 230 µM in the data set with KG-1 [19]; 7.9 µM with DU-145 [10]; 3.91 µM in data set [11]. For the same compound, the inhibition at 10 µM was determined as 51% in the data set with MDA-MB-231 [14], 69% in [16] and 59% in the data set with DU-145 [17]. In addition, the Activity in [5] stood at 94%; in the data set on KG-1 [6] it was 16%; in [7], 85%; with KG-1 [12], 2%.

Take `O=C(O)c1ccc2c(Cl)c(-c3ccc(O)c(C45CC6CC(CC(C6)C4)C5)c3)ccc2c1`: the inhibition at 72 h, 0.5 µM in data set [20] was 45%. In addition, the Activity in data set [21] turned out to be 62%; in data set [22], 94%; in the data set with MDA-MB-231 [23], 41%; in the data set on MDA-MB-231 [25], 21%. The same compound displayed an IC50 in [24] of more than 0.5 µM.

Consider `O=C(O)/C=C/c1ccc(-c2ccc(O)c(C34CC5CC(CC(C5)C3)C4)c2)cc1` [ADAROTENE], for which, in [20], the inhibition at 72 h, 0.5 µM was found to be 90%. The Activity in [22] turned out to be 98%; in the data set with MDA-MB-231 [23] it was 58%; with MDA-MB-231 [25], 53%. In data set [24], this compound came in with an IC50 of 0.1 µM.
